According to ChEMBL document CHEMBL1150127, “Microbial and chemical transformation studies of the bioactive marine sesquiterpenes (S)-(+)-curcuphenol and -curcudiol isolated from a deep reef collection of the Jamaican sponge Didiscus oxeata” (J Nat Prod, 2002):
≈ marks a conversion by molar mass, not a printed value. Calls of active or inactive are those of the source. The rule behind the calls is not given here.

What was measured:
[1] = system: Mycobacterium tuberculosis; assay: Antituberculosis activity against Mycobacterium tuberculosis; type: functional, organism-based
Candida albicans = assay: Antifungal activity against Candida albicans; type: functional
Plasmodium falciparum [2] = assay: Antimalarial activity against Plasmodium falciparum W2; type: functional
Staphylococcus aureus [3] = assay: Antibacterial activity against Staphylococcus aureus; type: functional
Plasmodium falciparum [4] = assay: Antimalarial activity against Plasmodium falciparum D6; type: functional
Staphylococcus aureus [5] = assay: Antibacterial activity against methicillin-resistant Staphylococcus aureus; type: functional
Cryptococcus neoformans = assay: Antifungal activity against Cryptococcus neoformans; type: functional
[6] = Cytotoxicity against human HepG2(2.2.15) cells; type: cell-based
How it was run: (§1)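 Run in cultures of 2.2.15 cells. Inhibition of HBV replication reported as EC50 and EC90, and cytotoxicity in the same cells as CC50, all in µg/mL. A selectivity index was taken from cytotoxic and antiviral concentrations.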

Hepatitis B virus = assay: Antiviral activity against Hepatitis B virus replication in human HepG2(2.2.15) cells; type: functional, organism-based; how it was run: as §1

With C/C(=C\CC[C@H](C)c1ccc(CO)cc1O)CO the Activity [1] was “inactive”.

With C/C(=C\CC[C@H](C)c1ccc(C)cc1O)CO the Activity [1] was “inactive”.

With CC(C)=CCC[C@H](C)c1ccc(C)cc1O[C@H]1O[C@H](CO)[C@@H](O)[C@H](O)[C@H]1O the Activity [1] was “inactive”.

In the case of Cc1ccc([C@@H](C)CCC[C@H](C)C(=O)O)c(O)c1, the Activity [1] is reported as “inactive”.

For Cc1ccc([C@@H](C)CCC[C@@H](C)C(=O)O)c(O)c1, the Activity [1] was “inactive”.

With Cc1ccc([C@@H](C)CC[C@@H](O)C(C)(C)O)c(O)c1 the Activity [1] was “inactive”.

With CC(C)=CCC[C@H](C)c1ccc(C)cc1O the Activity [1] was “inactive”, the MFC (Candida albicans) was 12.5 µg/mL (≈ 57.3 µM) and the MIC (Candida albicans) was 7.5 µg/mL (≈ 34.4 µM). The MIC (Plasmodium falciparum [2]) was 1.8 µg/mL (≈ 8.24 µM), the MBC (Staphylococcus aureus [3]) was 12.5 µg/mL (≈ 57.3 µM) and the MIC (Staphylococcus aureus [3]) was 7.5 µg/mL (≈ 34.4 µM). For the same compound, the MIC (Plasmodium falciparum [4]) was 3.6 µg/mL (≈ 16.5 µM), the MBC (Staphylococcus aureus [5]) was 12.5 µg/mL (≈ 57.3 µM) and the MIC (Staphylococcus aureus [5]) was 7.5 µg/mL (≈ 34.4 µM). The MFC (Cryptococcus neoformans) was 12.5 µg/mL (≈ 57.3 µM) and the MIC (Cryptococcus neoformans) was 7.5 µg/mL (≈ 34.4 µM).

In the case of Cc1ccc([C@@H](C)CCC(=O)C(C)(C)O)c(O)c1, the Activity [1] is reported as “inactive”.

For Cc1ccc([C@@H](C)CCC[C@H](C)CO)c(O)c1, the Activity [1] was “inactive”.

For Cc1ccc([C@@H](C)CCC(=O)O)c(O)c1, the Activity [1] was “inactive”.

For CC(C)=CCC[C@H](C)c1ccc(C)cc1OC(=O)c1ccncc1, the Activity [1] was “inactive”.

In the case of Cc1ccc([C@@H](C)CCCC(C)CO)c(O)c1 (some centres not stated), the Activity [1] is reported as “inactive”.

With C/C(C=O)=C\CC[C@H](C)c1ccc(CO)cc1O the Activity [1] was “inactive”.

For Cc1ccc([C@@H](C)CCCC(C)C(=O)O)c(O)c1 (some centres not stated), the Activity [1] was “inactive”.

With Cc1ccc([C@@H](C)CCCC(C)(C)O)c(O[C@H]2O[C@H](CO)[C@@H](O)[C@H](O)[C@H]2O)c1 the Activity [1] was “inactive”.

For CC(C)=CCC[C@H](C)c1cc([N+](=O)[O-])c(C)cc1O, the Activity [1] was “inactive”, the CC50 [6] was 39 µg/mL (≈ 148 µM) and the EC50 (Hepatitis B virus) was 61 µg/mL (≈ 232 µM). It also gave an EC90 (Hepatitis B virus) of 203 µg/mL (≈ 771 µM).

With CC(C)=CCC[C@H](C)c1ccc(C)c([N+](=O)[O-])c1O the Activity [1] was “inactive”.

For Cc1ccc([C@@H](C)CCCC(C)(C)O)c(O)c1, the Activity [1] was “inactive”.

For Cc1ccc([C@@H](C)CCC[C@@H](C)CO)c(O)c1, the Activity [1] was “inactive”.

For CC(C)=CCC[C@H](C)c1ccc(CO)cc1O, the Activity [1] was “inactive”, the MIC (Plasmodium falciparum [2]) was 2.9 µg/mL (≈ 12.4 µM) and the MIC (Plasmodium falciparum [4]) was 3.8 µg/mL (≈ 16.2 µM).

For Cc1ccc([C@@H](C)CC[C@H](O)C(C)(C)O)c(O)c1, the Activity [1] was “inactive”.

In the case of Cc1ccc([C@@H](C)CCCC(C)(C)O)c(OC(=O)c2ccncc2)c1, the Activity [1] is reported as “inactive”.
